From ChEMBL document CHEMBL1145901, “A novel ergot alkaloid as a 5-HT(1A) inhibitor produced by Dicyma sp” (J Med Chem, 2003)

Assays:
[1] = molecular target: T1, 5-hydroxytryptamine receptor 2A (Homo sapiens, UniProt P28223); experiment: Binding affinity against 5-hydroxytryptamine 2A receptor human cloned receptors in HEK 293 cells using [3H]ketanserin as radioligand; format: cell-based, HEK293
[2] = molecular target: T2, 5-hydroxytryptamine receptor 1B (Homo sapiens, UniProt P28222); experiment: Binding affinity against human 5-hydroxytryptamine 1B receptor cloned receptors in CHO cells using [3H]5-CT as radioligand; format: cell-based
T2 sequence (P28222 whole entry): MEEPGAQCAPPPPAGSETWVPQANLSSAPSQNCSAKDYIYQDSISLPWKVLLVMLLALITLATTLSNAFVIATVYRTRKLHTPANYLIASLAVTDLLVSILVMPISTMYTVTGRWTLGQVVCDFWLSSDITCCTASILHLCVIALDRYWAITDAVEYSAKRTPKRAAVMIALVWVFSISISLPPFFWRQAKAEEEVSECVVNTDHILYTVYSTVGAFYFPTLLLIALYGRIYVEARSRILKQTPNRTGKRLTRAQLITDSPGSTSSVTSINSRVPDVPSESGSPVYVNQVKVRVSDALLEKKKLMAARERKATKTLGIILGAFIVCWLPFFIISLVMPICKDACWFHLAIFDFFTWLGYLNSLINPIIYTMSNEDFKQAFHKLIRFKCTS
Method in brief: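 Membranes from CHO cells expressing human 5-HT1B, in 50 mM Tris-HCl pH 7.4 with 0.1% ascorbate, 10 μM pargyline, 0.5 mM EDTA and 10 mM MgCl2. Compound in DMSO was preincubated 15 min at RT, then 10 nM stock [3H]-5-CT was added for 30-45 min at 37 °C. Filtration on PEI-treated GF/C, scintillation counting; 200 μM 5-HT (stock) defined nonspecific binding. Four-parameter IC50, Cheng-Prusoff Ki, mean of at least two determinations.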

[3] = molecular target: T3, 5-hydroxytryptamine receptor 2C (Homo sapiens, UniProt P28335); experiment: Binding affinity against 5-hydroxytryptamine 2C receptor human cloned receptors in HEK 293 cells using [3H]mesulergine as radioligand; format: cell-based, HEK293
T3 sequence (P28335 whole entry): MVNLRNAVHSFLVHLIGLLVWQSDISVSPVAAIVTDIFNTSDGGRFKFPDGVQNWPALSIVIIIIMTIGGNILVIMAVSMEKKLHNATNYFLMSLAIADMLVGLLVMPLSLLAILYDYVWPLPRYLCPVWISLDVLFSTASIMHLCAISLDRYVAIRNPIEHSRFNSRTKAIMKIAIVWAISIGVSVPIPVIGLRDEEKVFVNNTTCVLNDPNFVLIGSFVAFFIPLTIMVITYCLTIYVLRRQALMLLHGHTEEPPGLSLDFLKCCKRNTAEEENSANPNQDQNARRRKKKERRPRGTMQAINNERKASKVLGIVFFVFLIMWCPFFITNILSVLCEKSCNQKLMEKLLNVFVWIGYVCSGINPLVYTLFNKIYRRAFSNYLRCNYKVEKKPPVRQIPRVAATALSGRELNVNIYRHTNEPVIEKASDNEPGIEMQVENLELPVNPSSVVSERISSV

[4] = molecular target: T4, 5-hydroxytryptamine receptor 1A (Homo sapiens, UniProt P08908); experiment: Binding affinity against 5-hydroxytryptamine 1A human cloned receptors in HEK293 cells; format: cell-based
T4 sequence (P08908 whole entry): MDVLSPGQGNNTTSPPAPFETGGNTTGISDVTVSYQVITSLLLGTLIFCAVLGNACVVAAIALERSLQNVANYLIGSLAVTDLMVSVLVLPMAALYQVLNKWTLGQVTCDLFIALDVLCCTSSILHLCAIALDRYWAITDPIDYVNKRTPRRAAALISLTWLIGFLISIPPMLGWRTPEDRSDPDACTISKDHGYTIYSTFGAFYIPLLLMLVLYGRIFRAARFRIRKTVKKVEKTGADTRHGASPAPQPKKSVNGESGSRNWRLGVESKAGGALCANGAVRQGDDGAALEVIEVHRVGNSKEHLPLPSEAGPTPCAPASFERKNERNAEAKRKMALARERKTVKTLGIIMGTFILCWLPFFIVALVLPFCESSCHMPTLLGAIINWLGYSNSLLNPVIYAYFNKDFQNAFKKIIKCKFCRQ
Method in brief: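 Human 5-HT1A stably expressed in HEK 293 cells. Membranes were homogenised in ice-cold 50 mM Tris (pH 7.7 at 25 °C) and stored at -70 °C. Binding was measured as displacement of [3H]-8-OH-DPAT. IC50 came from a four-parameter logistic fit of cpm and was converted to Ki by Cheng-Prusoff. Values are the mean of at least two determinations.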

[5] = molecular target: 5-hydroxytryptamine receptor 6 (Homo sapiens, UniProt P50406); experiment: Binding affinity against 5-hydroxytryptamine 6 human cloned receptors in HeLa cells using [3H]LSD as radioligand; format: cell-based
5-hydroxytryptamine receptor 6, sequence (P50406 whole entry): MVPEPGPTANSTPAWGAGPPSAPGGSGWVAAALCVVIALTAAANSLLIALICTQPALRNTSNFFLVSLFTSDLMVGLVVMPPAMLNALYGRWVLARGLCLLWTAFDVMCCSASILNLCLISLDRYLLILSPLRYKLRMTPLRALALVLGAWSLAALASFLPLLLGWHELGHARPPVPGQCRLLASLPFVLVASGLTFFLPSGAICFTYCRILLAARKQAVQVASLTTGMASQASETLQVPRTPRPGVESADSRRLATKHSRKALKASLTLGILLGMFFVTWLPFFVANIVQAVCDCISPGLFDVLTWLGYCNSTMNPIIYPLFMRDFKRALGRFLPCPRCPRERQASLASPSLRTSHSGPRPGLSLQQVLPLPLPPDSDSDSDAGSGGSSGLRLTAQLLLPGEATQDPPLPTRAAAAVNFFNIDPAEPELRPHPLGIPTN

[6] = molecular target: 5-hydroxytryptamine receptor 7 (Homo sapiens, UniProt P34969); experiment: Binding affinity against 5-hydroxytryptamine 7 human receptors
5-hydroxytryptamine receptor 7, sequence (P34969 whole entry): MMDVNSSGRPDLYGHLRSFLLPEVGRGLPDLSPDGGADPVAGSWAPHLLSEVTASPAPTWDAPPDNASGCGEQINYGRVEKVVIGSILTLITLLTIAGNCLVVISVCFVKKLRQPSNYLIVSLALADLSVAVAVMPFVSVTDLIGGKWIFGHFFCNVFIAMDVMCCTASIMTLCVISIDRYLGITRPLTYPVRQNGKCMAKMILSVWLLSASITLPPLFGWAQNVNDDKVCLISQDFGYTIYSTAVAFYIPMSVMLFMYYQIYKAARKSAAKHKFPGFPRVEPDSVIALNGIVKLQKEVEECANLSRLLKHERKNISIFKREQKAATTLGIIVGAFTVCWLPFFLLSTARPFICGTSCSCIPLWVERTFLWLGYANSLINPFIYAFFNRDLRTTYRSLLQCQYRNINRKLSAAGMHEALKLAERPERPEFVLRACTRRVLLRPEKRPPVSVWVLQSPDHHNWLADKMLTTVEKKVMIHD

[7] = molecular target: T5, 5-hydroxytryptamine receptor 1A (Homo sapiens) (UniProt P08908); experiment: Intrinsic activity for human 5-hydroxytryptamine 1A receptors HEK 293 cell membranes using [35S]GTP gamma-S; format: functional; settings: HEK293
T5 sequence (whole entry): T4 sequence (P08908 whole entry)
Method in brief: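 Membranes from 10^6 HEK293 cells were preincubated with compound for 30 min at 30 °C in 20 mM HEPES pH 7.4 with 3 mM MgCl2, 100 mM NaCl, 10 μM GDP and 0.2 mM ascorbate. [35S]GTPγS (100 pM assay concentration) was then added for 30 min at 30 °C. Nonspecific binding used unlabeled GTPγS. Samples were filtered on GF/B and counted by scintillation. Intrinsic activity is relative to 5-HT; four to seven independent experiments.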

[8] = molecular target: T3, 5-hydroxytryptamine receptor 2C; experiment: Binding affinity against 5-hydroxytryptamine 2C receptor human cloned receptorswithouteffect in HEK 293 cells using [3H]mesulergine as radioligand; format: cell-based, HEK293
Method in brief: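 Filtration binding on membranes from cells stably expressing the human cloned receptor, homogenized in ice-cold 50 mM Tris (pH 7.7). Assay buffer was 50 mM Tris-HCl pH 7.4 with 0.1% ascorbic acid, 10 μM pargyline, 0.5 mM EDTA and 10 mM MgCl2. Compound in DMSO was preincubated 15 min at room temperature, then radioligand was added for 30-45 min at 37 °C. Read-out was scintillation counting. IC50 came from a four-parameter logistic fit and Ki from Cheng-Prusoff; values are the mean of at least two determinations.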

D(2) dopamine receptor = D(2) dopamine receptor (Homo sapiens, UniProt P14416); experiment: Binding affinity against human Dopamine receptor D2 in CHO cells using [125I]iodosulpiride; format: cell-based
D(2) dopamine receptor, sequence (P14416 whole entry): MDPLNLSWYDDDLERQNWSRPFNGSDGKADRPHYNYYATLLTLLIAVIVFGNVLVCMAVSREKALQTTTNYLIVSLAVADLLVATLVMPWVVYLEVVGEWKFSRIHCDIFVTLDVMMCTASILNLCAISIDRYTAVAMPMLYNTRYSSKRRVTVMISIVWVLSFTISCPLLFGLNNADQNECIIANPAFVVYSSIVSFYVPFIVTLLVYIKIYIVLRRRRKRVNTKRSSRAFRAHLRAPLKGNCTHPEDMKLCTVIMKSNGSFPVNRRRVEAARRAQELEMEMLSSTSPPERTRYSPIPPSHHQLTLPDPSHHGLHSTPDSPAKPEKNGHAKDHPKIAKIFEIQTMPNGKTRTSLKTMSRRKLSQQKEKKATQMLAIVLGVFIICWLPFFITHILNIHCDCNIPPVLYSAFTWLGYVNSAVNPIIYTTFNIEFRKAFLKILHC

[9] = molecular target: T4, 5-hydroxytryptamine receptor 1A; experiment: (§1) Binding affinity against human 5-hydroxytryptamine 1A receptors HEK 293 cell membranes using [35S]GTP gamma-S; format: functional, HEK293
[10] = molecular target: T2, 5-hydroxytryptamine receptor 1B; experiment: Binding affinity against cloned human 5-hydroxytryptamine 1B receptor in CHO cells using [3H]5-CT as radioligand; format: cell-based
[11] = molecular target: T1, 5-hydroxytryptamine receptor 2A; experiment: Binding affinity against 5-hydroxytryptamine 2A receptor human cloned receptorswithouteffect in HEK 293 cells using [3H]ketanserin as radioligand; format: cell-based, HEK293
[12] = molecular target: T5, 5-hydroxytryptamine receptor 1A (Homo sapiens); experiment: as §1; format: functional; settings: HEK293
[13] = molecular target: T4, 5-hydroxytryptamine receptor 1A; experiment: Binding affinity against 5-hydroxytryptamine 1A human cloned receptors in HEK293 cells using [3H]8-OH-DPAT as radioligand; format: cell-based
[14] = molecular target: T2, 5-hydroxytryptamine receptor 1B; experiment: Binding affinity against human 5-hydroxytryptamine 1B receptor cloned receptors in CHO cells; format: cell-based
Method in brief: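 Human 5-HT1B-expressing CHO cell membranes were homogenized in ice-cold 50 mM Tris (pH 7.7) and stored at -70 °C. They were resuspended in 50 mM Tris-HCl pH 7.4 containing 0.1% ascorbate, 10 μM pargyline, 0.5 mM EDTA and 10 mM MgCl2. Compound in DMSO was preincubated with membranes for 15 min at RT. [3H]-5-CT (added from 10 nM) was then incubated 30-45 min at 37 °C. Samples were filtered and counted by scintillation. Nonspecific binding used 5-HT. IC50 came from a four-parameter fit; Ki by Cheng-Prusoff. Results are means of ≥2 determinations.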

T1 sequence (P28223 whole entry): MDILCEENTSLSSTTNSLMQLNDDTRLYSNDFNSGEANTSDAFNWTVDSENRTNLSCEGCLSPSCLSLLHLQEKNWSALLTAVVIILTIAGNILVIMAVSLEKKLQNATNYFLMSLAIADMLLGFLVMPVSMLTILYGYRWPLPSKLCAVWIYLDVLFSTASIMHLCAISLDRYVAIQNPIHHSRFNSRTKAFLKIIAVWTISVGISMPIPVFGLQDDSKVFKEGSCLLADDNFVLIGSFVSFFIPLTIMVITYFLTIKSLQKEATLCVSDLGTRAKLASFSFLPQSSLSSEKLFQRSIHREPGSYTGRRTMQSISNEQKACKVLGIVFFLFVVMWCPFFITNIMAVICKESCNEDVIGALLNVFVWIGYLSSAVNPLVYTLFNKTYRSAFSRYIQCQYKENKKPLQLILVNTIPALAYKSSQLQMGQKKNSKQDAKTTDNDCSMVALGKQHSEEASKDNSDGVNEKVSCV

Row | SMILES | Ki [1] [nM] | Ki [5] [nM] | Ki [6] [nM] | Intrinsic activity [7] | EC50 [9] [nM] | Emax [12] | Stimulation [12] | other results
1 | NCCCC1(CCCN)CCc2cccc(O)c2C1 | 10000 | 126 | 3.16 | – | – | – | – | Ki [2]: 316 nM; Ki [3]: 12600 nM; Ki [4]: 2 nM
2 | NCCc1c[nH]c2ccc(O)cc12 | – | – | – | 1 | – | – | – | –
3 | CC(C)C[C@H]1C(=O)N[C@@H](Cc2ccccc2)[C@]2(O)O[C@@](C)(NC(=O)[C@@H]3C=C4c5cccc6[nH]cc(c56)C[C@H]4N(C)C3)C(=O)N12 | – | 50.1 | 6.31 | 1.11 | 2 | 229 | 138 | Ki [8]: 15.8 nM; Ki (D(2) dopamine receptor): 3.16 nM; Ki [10]: 3.16 nM; Ki [11]: 15.8 nM; Ki [13]: 0.0631 nM
4 | NCCc1c[nH]c2ccc(C(N)=O)cc12 | > 5010 | 1000 | – | – | – | – | – | Ki [14]: 1.26 nM
5 | CN1CCN(c2cc3c(cc2Cl)CCN3C(=O)Nc2ccc(-c3ccncc3)c3ccccc23)CC1 | – | – | – | 0.33 | 19.1 | 144 | 42% | –
